# Source: PubChem BioAssay
# HePTP inhibitor: inhibitors of human HePTP phosphatase, primary screen, biochemical, absorbance, leukemia target. Tyrosine-protein phosphatase non-receptor type 7 (Homo sapiens), P35236. recombinant HePTP phosphatase activity, OD absorbance. inhibition, % at 20 µM. 110,000 tested, 0.64% active; in the data active means inhibition above about 50%;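 further: plate controls were vehicle for no effect and reference inhibitor for full effect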
# M1 antagonist: antagonists of rat M1 muscarinic receptor; Muscarinic acetylcholine receptor M1 (Rattus norvegicus), P08482; CHO-M1 cells, Fluo-4 calcium, ACh EC80 antagonist mode; active compounds read low; B-score at 10 µM; 64,000 tested, 3.4% active;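 active means calcium fluorescence response, raw or row-and-column corrected B-score, differing from the plate sample mean either way at a set confidence level, mostly lower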
# M1 agonist: M1 muscarinic receptor agonists, primary screen, CHO-M1 cells, Fluo-4 calcium, agonist mode; Muscarinic acetylcholine receptor M1; Fluo-4 calcium fluorescence; active compounds read high; AID 626, 2007; 64,000 tested, 3% active; B-score at 10 µM;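 active means fluorescence rise, raw or as B-score row- and column-corrected plate score, outside the 99.7% band of its plate's samples, either direction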
# D1 allo mod: D1 CRE-luciferase signal change, two-sided – cell-based, HEK293 D1, dopamine EC30, D1 allosteric modulator project, primary screen; B-score at 10 µM; dopamine EC30 potentiation; actives deviate in either direction; 58,000 tested, 5.9% active; D(1A) dopamine receptor (Homo sapiens), P21728;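 active means luminescence count or its row- and column-corrected plate score outside the 99.7% band of the plate's sample wells, on either side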
# SF-1 act: activators of human SF-1, primary screen, cell-based, CHO-K1, Gal4-SF-1 LBD, luciferase luminescence | Steroidogenic factor 1 (Homo sapiens), Q13285 | CHO-K1 Gal4-SF-1 LBD luciferase reporter; % increase over DMSO SF-1-specific signal | activation, % at 10 µM | 65,000 tested, 1.9% active | AID 522, 2006;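 active means activation above the mean activation of all tested compounds plus 3 SD, cut at about 50% in these data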
# Target sequence (Q13285 whole entry, looked up, the tested form may be a part): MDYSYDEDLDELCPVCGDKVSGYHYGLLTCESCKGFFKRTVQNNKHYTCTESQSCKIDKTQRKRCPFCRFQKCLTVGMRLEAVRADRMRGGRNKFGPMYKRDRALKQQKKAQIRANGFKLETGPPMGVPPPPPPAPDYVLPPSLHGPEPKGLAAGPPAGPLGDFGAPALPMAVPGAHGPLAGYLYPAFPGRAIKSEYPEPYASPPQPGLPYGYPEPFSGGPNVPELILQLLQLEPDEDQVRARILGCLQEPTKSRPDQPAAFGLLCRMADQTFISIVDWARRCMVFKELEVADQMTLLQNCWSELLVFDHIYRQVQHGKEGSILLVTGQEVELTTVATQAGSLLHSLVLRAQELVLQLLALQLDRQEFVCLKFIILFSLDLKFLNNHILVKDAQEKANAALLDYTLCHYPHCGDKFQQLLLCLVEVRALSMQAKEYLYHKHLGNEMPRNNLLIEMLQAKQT
#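 Material: CHO-K1 cells with Gal4–hSF-1 LBD chimera plus Gal4-driven luciferase / Input: 4,000 CHO-K1 cells per well / Incubation: compound exposure 20 h at 37 °C / Signal: luminescence read 15 min after SteadyLite luciferase reagent, after room-temperature equilibration / Read-out: percent activation versus DMSO / Benchmarks: DMSO negative control and −SF1 background wells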
# RORa activator: activators of orphan receptor RORA, primary screen, cell-based, luminescence; Nuclear receptor ROR-alpha (Homo sapiens), P35398; CHO-K1 Gal4-RORA LBD luciferase reporter; percent increase over mock-subtracted basal signal; activation, % at 10 µM; 65,000 tested, 1.5% active; AID 560, 2006;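 active means activation above the mean of all tested compounds plus 3 SD, cut at about 49% in these data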;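 further: 0% = DMSO-treated RORA cells and 100% = added signal equal to DMSO minus mock-transfected cells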
# M1 antag confirm: rat M1 muscarinic receptor antagonists, confirmation, CHO cells, Fluo-4 calcium, duplicate | AID 677, 2007 | ACh EC80 antagonism; active compounds read low | shares compounds with M1 antagonist | 1,700 tested, 43% active | calcium response (max-min fluorescence) at 10 µM;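 active means calcium response below the same-plate mean of wells given acetylcholine alone at its 80%-effect dose, minus 3 SD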;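 further: raw fluorescence intensity difference in arbitrary instrument units and not normalized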
# mGluR4 antag: human mGluR4 response to M1 antagonist hits, M1 allosteric modulator project, cell-based, antagonist mode, secondary assay 1; AID 678, 2007; 1,700 tested, 0.9% active; CHO-mGluR4 calcium flux, Fluo-4 fluorescence, glutamate EC80; active compounds read low; fluorescence response (max-min) at 10 µM; shares compounds with M1 antagonist;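 active means fluorescence response below the plate's average for near-maximal glutamate wells, less 3 SD of those wells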;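 further: raw unnormalized fluorescence span taken in the window right after glutamate addition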
# Active calls of the source: *; · = no result given. Only some compounds are listed: those with a hit (about 8.2% of all), similar ones and a draw of the others.
SMILES,HePTP inhibitor,M1 antagonist,M1 agonist,D1 allo mod,SF-1 act,RORa activator,M1 antag confirm,mGluR4 antag
CCOc1ccc(S(=O)(=O)Nc2ccc(Cl)cc2)cc1,14,·,·,·,·,·,·,·
O=C(Cn1ccc2ccccc2c1=O)N1CCN(Cc2ccc3c(c2)OCO3)CC1,5,-2.8*,0.07,0.67,-1,8,570,181
COc1ccc(OC)c(S(=O)(=O)Nc2ccc3oc4c(c3c2)C(=O)CCC4)c1,·,-1.3*,-0.7,-0.0095,-15,-11,687,178
O=C1CC(c2ccco2)CC(O)=C1C=NCC1CCNCC1 (stereo not drawn),1,-3.8*,-0.012,1.3,1,-32,462*,226
COC(=O)c1cc(-c2ccc(Br)cc2)on1,9,-0.0079,-1.1,-0.23,23,-21,·,·
O=C1c2ccccc2C(Nc2ccc(F)c(Cl)c2)N1Cc1ccco1 (stereo not drawn),13,-0.58,-0.59,3.4,0,8,·,·
O=C(CN1C2=NCCN2c2ccccc21)C12CC3CC(CC(C3)C1)C2,5,-9.3*,-0.29,-1.4,-2,0,337*,153
CCOc1ccc(C(=O)Nc2ccc(NC(=O)c3ccco3)c(OC)c2)cc1Br,3,·,·,·,·,·,·,·
COc1cc(S(=O)(=O)N(Cc2cccnc2)Cc2ccco2)ccc1-n1cnnn1,4,1.2,-0.72,·,9,-6,·,·
COc1cc(OC)cc(C(=O)Nc2cccc(NC(C)=O)c2)c1,4,-3.6*,-0.81,·,-1,-7,666,242
c1ccc(N2CCN(c3ncnc4scc(-c5cccs5)c34)CC2)cc1,8,-0.71,-0.19,-0.28,-5,8,·,·
CC(C1CC1)N(C(=O)c1ccccc1O)c1ccccc1 (stereo not drawn),-1,-3.6*,-0.36,-1.1,-21,-9,548,218
CC(NC(=O)CSc1nnc(-c2ccco2)n1-c1ccccc1)c1ccccc1 (stereo not drawn),-23,·,·,·,·,·,·,·
CC(=O)Nn1cc2c(c1-c1ccccc1)c(=O)n(C)c(=O)n2C,3,-0.34,-0.92,1.3,-7,-3,·,·
CC1CCc2nc3ccc(S(=O)(=O)N4CCC(C(=O)NC5CCCC5)CC4)cc3c(C(=O)O)c2C1 (stereo not drawn),5,0.05,0.33,·,-6,-13,·,·
O=C(Nc1ccc2c(c1)OCO2)C1CCN(Cc2cnn(-c3ccccc3)c2-n2cccc2)CC1,11,-2.1*,0.32,0.21,6,3,639,281
CC(O)(C#CCN1CCCC1)c1ccccc1 (stereo not drawn),-12,-2.3*,-0.93,-0.29,-20,4,493,212
CCc1nnc(NC(=O)c2c(O)c3cccc4c3n(c2=O)CC4)s1,8,0.74,-0.21,0.22,9,-6,·,·
O=C(Nc1ccc(NC(=O)c2ccc(Cl)cc2Cl)cc1)c1ccccc1F,-8,·,·,·,·,·,·,·
COC(=O)/C=c1/s/c(=C(\C#N)C(=O)NCc2ccco2)n(-c2ccccc2)c1=O,8,-2.2*,0.78,·,2,-5,669,218
Cc1ccc(OCC(=O)Nc2ccccc2CO)cc1,3,·,·,·,·,·,·,·
Cn1c(=O)c2c(nc(OCc3cccnc3)n2Cc2c(F)cccc2Cl)n(C)c1=O,6,-1.2*,0.74,0.52,-9,-18,509*,248
CCOc1ccc(S(=O)(=O)Nc2ccc(NC(C)=O)cc2)cc1,-10,·,·,·,·,·,·,·
CC(C)(C)c1ccc(C(=O)N2CCC(C(=O)NCC3CCCO3)CC2)cc1 (stereo not drawn),2,·,·,0.044,45,18,·,·
CCOC(=O)c1[nH]c2ccc(Br)cc2c1NC(=O)CCN1CCC(C(=O)OCC)CC1,-6,-5.2*,-0.48,-0.5,-7,-9,408*,247
SMILES,HePTP inhibitor,M1 antagonist,M1 agonist,D1 allo mod,SF-1 act,RORa activator,M1 antag confirm,mGluR4 antag
CC(CN(C)Cc1ccccc1)OC(=O)c1ccc2c(c1)OCCO2 (stereo not drawn),11,-3.2*,0.61,-0.039,17,16,323*,223
O=C(NCCc1ccccc1)C1CCN(S(=O)(=O)N2CCC3(CC2)OCCO3)CC1,13,0.1,0.26,-0.068,-13,13,·,·
O=C(N/C(=N\O)c1ccccc1)Nc1ccc(Cl)cc1,2,-3.5*,-0.36,-0.039,22,-12,487,210
CCOC(=O)c1[nH]c2ccc(OC)cc2c1NC(=O)CCN1CCCC(C)C1 (stereo not drawn),10,-3.6*,0.15,·,-10,-12,370*,242
CCCn1c2ccccc2c2cc(C(C)=O)ccc21,-19,·,·,·,·,·,·,·
O=S(=O)(c1ccc(NCC2CCCCC2)nc1)N1CCOCC1,1,-4.3*,0.66,0.28,6,-5,554*,205
CCSc1nc2ccccc2n1CC(N)=O,-7,0.17,0.13,0.32,12,2,·,·
CC(=O)c1cccc(NC(=O)NCc2ccco2)c1,8,1,-0.69,·,20,13,·,·
CCOC(=O)C1=C(C)Nc2ccccc2S1,-7,·,·,·,·,·,·,·
Cc1ccc(CCNC(=O)C2CCCN(S(=O)(=O)c3c(C)noc3/C=C/N(C)C)C2)cc1 (stereo not drawn),-4,-2.6,0.66,-0.21,10,10,·,·
O=C(NC1CCN(Cc2ccccc2)CC1)C1CCCN(c2nnc(-n3cccc3)s2)C1 (stereo not drawn),4,-3.3*,-0.65,-0.53,13,-13,260*,194
CCC1CCCCN1CCNC(=O)C1CCN(S(=O)(=O)c2c(C)noc2C)CC1 (stereo not drawn),5,-12*,0.076,·,-4,-10,385*,179
CCS(=O)(=O)c1ccc(O)c(NC(=O)c2cc(OC)c(OC)c(OC)c2)c1,2,1.2,-0.38,·,-27,6,·,·
CCOC(=O)CCSCC(=O)Nc1cc(C)on1,6,-0.28,-0.64,-0.023,-7,-17,·,·
C=CCc1ccccc1OCCCCN1CCCC1,1,-3.4*,0.2,-3*,1,11,367*,249
